{"source": "ChEMBL document CHEMBL1133585", "about": "“Antimalarial activity of compounds interfering with Plasmodium falciparum phospholipid metabolism: comparison between mono- and bisquaternary ammonium salts” (J Med Chem, 2000)"}
{"test_system": "Plasmodium falciparum", "test": "In vitro activity against Plasmodium falciparum", "assay_type": "functional, organism-based", "procedure,_shortened": "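P. falciparum cultures at 0.3-0.5% parasitemia (percentage of infected erythrocytes) exposed to drug for one parasite cycle (48 h). Some drugs were dissolved in DMSO, then diluted in culture medium (final DMSO ≤0.25%). [3H]hypoxanthine was then added for 18 h to measure viability. IC50 is 50% inhibition of parasite growth, given as the mean of at least two independent experiments in triplicate using different stock solutions.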", "units": {"IC50": "nM"}}
{"compound": "CCCCCCCCCCCCCCCC[N+](CC)(CC)CC", "IC50": 140}
{"compound": "CCCCCCCCCCCC[N+](C)(C)CCCCCCCCCCCCCCCC[N+](C)(C)CCCCCCCCCCCC", "IC50": 1800}
{"compound": "CCCCCCCC[N+](C)(C)CCO", "IC50": 3850}
{"compound": "CCCCCCCCCCCC[N+](C)(C)CCCCCC[N+](C)(C)CCCCCCCCCCCC", "IC50": 220}
{"compound": "CC[N+](CC)(CC)CCCCCCCCCCCC[N+](CC)(CC)CC", "IC50": 45}
{"compound": "C=CC[N+](C)(CC=C)CCCCCCCCCCCC", "IC50": 140}
{"compound": "C#CCC[N+](C)(C)CCCCCCCCCCCC", "IC50": 230}
{"compound": "C#CC[N+](C)(CC#C)CCCCCCCCCCCC", "IC50": 380}
{"compound": "C#CC[N+](C)(C)CCCCCCCCCCCC", "IC50": 360}
{"compound": "CCCCC[N+](C)(C)CC(C)O", "note": "(stereo unspecified)", "IC50": 115000}
{"compound": "C=CC[N+](C)(C)CCCCCCCCCCCC", "IC50": 270}
{"compound": "CCCCCCCCCCCC[N+](C)(C)CCCCCCCCCCCC[N+](C)(C)CCCCCCCCCCCC", "IC50": 180}
{"compound": "CCCCCCCCCCCCCCCC[N+]1(C)CCCC1", "IC50": 420}
{"compound": "CCCCCC[N+](CC)(CC)CC", "IC50": 9700}
{"compound": "CCCCCCCCCCCCCC[N+]1(C)CCCC1", "IC50": 270}
{"compound": "CCCCCC[N+]1(C)CCCC1", "IC50": 26000}
{"compound": "CC[N+](CC)(CC)CCCCCC[N+](CC)(CC)CCCCCC[N+](CC)(CC)CC", "IC50": 800000}
{"compound": "CCCCCCCCCCCC[N+](C)(C)C(C)C(O)c1ccccc1", "note": "(stereo unspecified)", "IC50": 670}
{"compound": "CCCCCCCC[N+](C)(C)C", "IC50": 5000}
{"compound": "CC[N+](CC)(CC)CCCCCCCCCCCCCCCCCCCCC[N+](CC)(CC)CC", "IC50": 0.003}
{"compound": "C[N+](C)(C)CCCCCCCCc1ccccc1", "IC50": 620}
{"compound": "C[N+]1(CCCCCCCCCCCC[N+]2(C)CCCC2)CCCC1", "IC50": 13}
{"compound": "CCCCCCCCCCCCCCCCCC[N+](CC)(CC)CC", "IC50": 270}
{"compound": "CCCCCCCCCCCC[N+]1(C)CCCC1", "IC50": 220}
{"compound": "C[N+](C)(C)CCCCCCCCCCCCCCCC[N+](C)(C)C", "IC50": 4}
{"compound": "C#CCC[N+](C)(C)CCCCCCCCCCCC[N+](C)(C)CCC#C", "IC50": 44}
{"compound": "CCCCCCCCCCCC[N+](C)(C)CCC[N+](C)(C)CCCCCCCCCCCC", "IC50": 10800}
{"compound": "C=CC[N+](CC)(CC)CCCCCCCCCCCC[N+](CC)(CC)CC=C", "IC50": 5.3}
{"compound": "CCCCCCCCCCCCCCCC[N+](C)(C)CCO", "IC50": 810}
{"compound": "CC[N+](CC)(CC)CCCCCCCCCCCCCCCC[N+](CC)(CC)CC", "IC50": 1.6}
{"compound": "CC[N+](CC)(CC)CCCCCCCC[N+](CC)(CC)CC", "IC50": 540}
{"compound": "CC[N+](CC)(CCO)CCCCCCCCCCCCCCCC[N+](CC)(CC)CCO", "IC50": 4.9}
{"compound": "C[N+]1(CCCCCCCCCCCCCCCC[N+]2(C)CCCC2)CCCC1", "IC50": 0.64}
{"compound": "C#CC[N+](C)(C)CCCCCCCCCCCC[N+](C)(C)CC#C", "IC50": 7.6}
{"compound": "CCCCCCCCCCCC[N+](C)(C)CC(C)O", "note": "(stereo unspecified)", "IC50": 430}
{"compound": "C[N+]1(CCCCCCCCCCCCCC[N+]2(C)CCCC2)CCCC1", "IC50": 1.1}
